Reference: ChEMBL document CHEMBL2390927, “Design, synthesis and antimicrobial evaluation of novel benzimidazole type of Fluconazole analogues and their synergistic effects with Chloromycin, Norfloxacin and Fluconazole” (2013)
Converted amounts (≈) assume the structure as drawn.

What was measured:
[1] = tested on: Staphylococcus aureus; assay: Antibacterial activity against Staphylococcus aureus ATCC 6538 after 24 hrs by two-fold serial dilution method; format: functional; conditions: ATCC 6538, 24 h
[2] = tested on: Candida albicans; assay: Potentiation of fluconazole-induced antifungal activity against Candida albicans ATCC 76615 at MIC after 24 hrs by two-fold serial dilution method; format: functional
[3] = tested on: Pseudomonas aeruginosa; assay: Antibacterial activity against Pseudomonas aeruginosa ATCC 27853 after 24 hrs by two-fold serial dilution method; format: functional; conditions: ATCC 27853, 24 h
In short: (§1)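 MIC taken as the lowest concentration giving complete growth inhibition, by standard two-fold serial dilution in 96-well plates following NCCLS. Stocks in DMSO, diluted in Mueller–Hinton broth. Inoculum adjusted with sterile saline to 1 × 10⁵ CFU. DMSO with inoculum and no drug served as solvent control. Growth read visually and spectrophotometrically, in triplicate.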

[4] = tested on: Bacillus subtilis; assay: Antibacterial activity against Bacillus subtilis ATCC 21216 after 24 hrs by two-fold serial dilution method; format: functional; conditions: ATCC 21216, 24 h; in short: as §1
[5] = tested on: Saccharomyces cerevisiae; assay: Potentiation of fluconazole-induced antifungal activity against Saccharomyces cerevisiae at 2 times MIC after 24 hrs by two-fold serial dilution method; format: functional
[6] = tested on: Bacillus; assay: Antibacterial activity against Bacillus proteus ATCC 13315 after 24 hrs by two-fold serial dilution method; format: functional; conditions: ATCC 13315, 24 h; in short: as §1
[7] = tested on: Saccharomyces cerevisiae; assay: Antifungal activity against Saccharomyces cerevisiae after 24 hrs by two-fold serial dilution method; format: functional
In short: (§2)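 Spore suspension in sterile distilled water from one-day-old cultures on Sabouraud agar, final 1–5 × 10³ spore mL⁻¹. Compound stocks diluted in sterile RPMI 1640 as two-fold serial dilutions in microdilution plates. MIC is the lowest concentration completely inhibiting growth. Growth monitored visually and spectrophotometrically, in triplicate.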

[8] = tested on: Bacillus; assay: Potentiation of chloromycin-induced antibacterial activity against Bacillus proteus ATCC 13315 at 4 times MIC after 24 hrs by two-fold serial dilution method; format: functional
[9] = tested on: Candida albicans; assay: Antifungal activity against Candida albicans ATCC 76615 after 24 hrs by two-fold serial dilution method; format: functional; conditions: ATCC 76615, 24 h; in short: as §2
[10] = tested on: Cyberlindnera jadinii; assay: Antifungal activity against Candida utilis after 24 hrs by two-fold serial dilution method; format: functional; conditions: Williopsis jadinii; in short: as §2
[11] = tested on: Candida; assay: Potentiation of fluconazole-induced antifungal activity against Candida mycoderma at 2 times MIC after 24 hrs by two-fold serial dilution method; format: functional
[12] = tested on: Bacillus subtilis; assay: Potentiation of chloromycin-induced antibacterial activity against Bacillus subtilis ATCC 21216 at 2 times MIC after 24 hrs by two-fold serial dilution method; format: functional
[13] = tested on: Salmonella typhi; assay: Antibacterial activity against Bacillus typhi after 24 hrs by two-fold serial dilution method; format: functional, Salmonella enterica subsp. enterica serovar Typhi; conditions: Salmonella enterica
In short: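 Two-fold serial dilution in 96-well plates following NCCLS; compounds dissolved in DMSO as stocks, then diluted in Mueller-Hinton broth; bacterial suspension adjusted with sterile saline to 1 × 10⁵ CFU; MIC taken as lowest concentration completely inhibiting growth, monitored visually and spectrophotometrically; DMSO-plus-inoculum well as solvent control; triplicate.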

[14] = tested on: Micrococcus luteus; assay: Potentiation of chloromycin-induced antibacterial activity against Micrococcus luteus ATCC 4698 at 2 times MIC after 24 hrs by two-fold serial dilution method; format: functional
[15] = tested on: Pseudomonas aeruginosa; assay: Potentiation of norfloxacin-induced antibacterial activity against Pseudomonas aeruginosa ATCC 27853 at 2 times MIC after 24 hrs by two-fold serial dilution method; format: functional
[16] = tested on: Bacillus subtilis; assay: Potentiation of norfloxacin-induced antibacterial activity against Bacillus subtilis ATCC 21216 at MIC after 24 hrs by two-fold serial dilution method; format: functional
[17] = tested on: Candida; assay: Antifungal activity against Candida mycoderma after 24 hrs by two-fold serial dilution method; format: functional; in short: as §2
[18] = tested on: Aspergillus flavus; assay: Antifungal activity against Aspergillus flavus after 24 hrs by two-fold serial dilution method; format: functional; in short: as §2
[19] = tested on: Pseudomonas aeruginosa; assay: Potentiation of chloromycin-induced antibacterial activity against Pseudomonas aeruginosa ATCC 27853 at 4 times MIC after 24 hrs by two-fold serial dilution method; format: functional
[20] = tested on: Micrococcus luteus; assay: Antibacterial activity against Micrococcus luteus ATCC 4698 after 24 hrs by two-fold serial dilution method; format: functional; conditions: ATCC 4698, 24 h; in short: as §1
[21] = tested on: Escherichia coli; assay: Potentiation of chloromycin-induced antibacterial activity against Escherichia coli JM109 at 8 times MIC after 24 hrs by two-fold serial dilution method; format: functional
[22] = tested on: Bacillus; assay: Potentiation of norfloxacin-induced antibacterial activity against Bacillus proteus ATCC 13315 at 2 times MIC after 24 hrs by two-fold serial dilution method; format: functional
[23] = tested on: Escherichia coli; assay: Antibacterial activity against Escherichia coli JM109 after 24 hrs by two-fold serial dilution method; format: functional; conditions: JM109, 24 h
[24] = tested on: Staphylococcus aureus; assay: Potentiation of norfloxacin-induced antibacterial activity against Staphylococcus aureus ATCC 6538 at MIC after 24 hrs by two-fold serial dilution method; format: functional
[25] = tested on: Staphylococcus aureus; assay: Antibacterial activity against methicillin-resistant Staphylococcus aureus N315 after 24 hrs by two-fold serial dilution method; format: functional; conditions: N315, 24 h
[26] = tested on: Aspergillus flavus; assay: Potentiation of fluconazole-induced antifungal activity against Aspergillus flavus at 2 times MIC after 24 hrs by two-fold serial dilution method; format: functional
[27] = tested on: Cyberlindnera jadinii; assay: Potentiation of fluconazole-induced antifungal activity against Candida utilis at 4 times MIC after 24 hrs by two-fold serial dilution method; format: functional
[28] = tested on: Escherichia coli; assay: Potentiation of norfloxacin-induced antibacterial activity against Escherichia coli JM109 at 4 times MIC after 24 hrs by two-fold serial dilution method; format: functional
[29] = tested on: Micrococcus luteus; assay: Potentiation of norfloxacin-induced antibacterial activity against Micrococcus luteus ATCC 4698 at MIC after 24 hrs by two-fold serial dilution method; format: functional
[30] = tested on: Klebsiella pneumoniae; assay: Antibacterial activity against Klebsiella pneumoniae; format: functional
[31] = tested on: Staphylococcus aureus; assay: Antibacterial activity against methicillin-resistant Staphylococcus aureus; format: functional
In short: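 Broth microdilution by two-fold serial dilution in 96-well plates following NCCLS. MRSA strain N315. Inoculum adjusted with sterile saline to 1 × 10⁵ CFU. Compounds were made up as DMSO stocks, then diluted in Mueller-Hinton broth. A DMSO plus inoculum well, without drug, was the growth control. Growth was read visually and spectrophotometrically, in triplicate. MIC is the lowest concentration giving complete inhibition of growth.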

SMILES	MIC [1] [µg/mL]	MIC [3] [µg/mL]	MIC [4] [µg/mL]	MIC [6] [µg/mL]	MIC [7] [µg/mL]	MIC [9] [µg/mL]	MIC [10] [µg/mL]	MIC [13] [µg/mL]	MIC [17] [µg/mL]	MIC [18] [µg/mL]	MIC [20] [µg/mL]	MIC [23] [µg/mL]	MIC [25] [µg/mL]	further results
Cl.Cl.Fc1ccc(CN(Cc2nc3ccccc3[nH]2)c2cc(C(F)(F)F)cc(C(F)(F)F)c2)c(F)c1	8	16	8	16	8	8	16	16	16	8	8	32	16	fractional inhibitory concentration index (FICI) [2]: 0.375; fractional inhibitory concentration index (FICI) [5]: 0.375; fractional inhibitory concentration index (FICI) [8]: 0.375; fractional inhibitory concentration index (FICI) [11]: 0.25; fractional inhibitory concentration index (FICI) [12]: 0.5; fractional inhibitory concentration index (FICI) [14]: 0.375; fractional inhibitory concentration index (FICI) [15]: 0.25; fractional inhibitory concentration index (FICI) [16]: 0.25; fractional inhibitory concentration index (FICI) [19]: 0.375; fractional inhibitory concentration index (FICI) [21]: 0.375; fractional inhibitory concentration index (FICI) [22]: 0.25; fractional inhibitory concentration index (FICI) [24]: 0.25; fractional inhibitory concentration index (FICI) [26]: 0.375; fractional inhibitory concentration index (FICI) [27]: 0.375; fractional inhibitory concentration index (FICI) [28]: 0.375; fractional inhibitory concentration index (FICI) [29]: 0.25
CCCC[C@H](CC(=O)NO)C(=O)N[C@@H](c1nc2ccccc2[nH]1)C(C)C														MIC [30]: 0.5 µg/mL (≈ 1.39 µM)
Cc1ccc(N(Cc2nc3ccccc3[nH]2)Cc2ccccc2Cl)cc1	64 (≈ 177 µM)	32 (≈ 88.4 µM)	64 (≈ 177 µM)	32 (≈ 88.4 µM)	64 (≈ 177 µM)	32 (≈ 88.4 µM)	32 (≈ 88.4 µM)	64 (≈ 177 µM)	32 (≈ 88.4 µM)	32 (≈ 88.4 µM)	128 (≈ 354 µM)	32 (≈ 88.4 µM)	128 (≈ 354 µM)	
CCCCCCCCN(Cc1nc2ccccc2[nH]1)c1ccc(C)cc1	32 (≈ 91.6 µM)	16 (≈ 45.8 µM)	16 (≈ 45.8 µM)	64 (≈ 183 µM)	16 (≈ 45.8 µM)	16 (≈ 45.8 µM)	32 (≈ 91.6 µM)	64 (≈ 183 µM)	32 (≈ 91.6 µM)	64 (≈ 183 µM)	128 (≈ 366 µM)	128 (≈ 366 µM)	128 (≈ 366 µM)	
Cc1ccc(NCc2nc3ccccc3[nH]2)cc1	32 (≈ 135 µM)	64 (≈ 270 µM)	64 (≈ 270 µM)	16 (≈ 67.4 µM)	64 (≈ 270 µM)	32 (≈ 135 µM)	32 (≈ 135 µM)	64 (≈ 270 µM)	256 (≈ 1080 µM)	128 (≈ 539 µM)	512 (≈ 2160 µM)	64 (≈ 270 µM)	128 (≈ 539 µM)	
CCCCCCCCCCCCCCCCCCN(Cc1nc2ccccc2[nH]1)c1ccc(C)cc1	128 (≈ 261 µM)	64 (≈ 131 µM)	64 (≈ 131 µM)	64 (≈ 131 µM)	64 (≈ 131 µM)	32 (≈ 65.3 µM)	32 (≈ 65.3 µM)	64 (≈ 131 µM)	32 (≈ 65.3 µM)	64 (≈ 131 µM)	256 (≈ 523 µM)	256 (≈ 523 µM)	128 (≈ 261 µM)	
CCCN(Cc1nc2ccccc2[nH]1)c1ccc(C)cc1	128 (≈ 458 µM)	256 (≈ 916 µM)	64 (≈ 229 µM)	128 (≈ 458 µM)	128 (≈ 458 µM)	128 (≈ 458 µM)	64 (≈ 229 µM)	128 (≈ 458 µM)	128 (≈ 458 µM)	128 (≈ 458 µM)	128 (≈ 458 µM)	128 (≈ 458 µM)	256 (≈ 916 µM)	
Fc1ccccc1NCc1nc2ccccc2[nH]1	16 (≈ 66.3 µM)	128 (≈ 531 µM)	32 (≈ 133 µM)	64 (≈ 265 µM)	32 (≈ 133 µM)	32 (≈ 133 µM)	64 (≈ 265 µM)	64 (≈ 265 µM)	32 (≈ 133 µM)	32 (≈ 133 µM)	64 (≈ 265 µM)	32 (≈ 133 µM)	32 (≈ 133 µM)	
FC(F)(F)c1cc(N(Cc2nc3ccccc3[nH]2)Cc2ccc(Cl)cc2Cl)cc(C(F)(F)F)c1	64 (≈ 123 µM)	128 (≈ 247 µM)	64 (≈ 123 µM)	32 (≈ 61.7 µM)	32 (≈ 61.7 µM)	64 (≈ 123 µM)	64 (≈ 123 µM)	64 (≈ 123 µM)	64 (≈ 123 µM)	64 (≈ 123 µM)	128 (≈ 247 µM)	64 (≈ 123 µM)	64 (≈ 123 µM)	
Fc1ccccc1N(CCCCn1c2ccccc2c2ccccc21)Cc1nc2ccccc2[nH]1	64 (≈ 138 µM)	64 (≈ 138 µM)	64 (≈ 138 µM)	64 (≈ 138 µM)	64 (≈ 138 µM)	32 (≈ 69.2 µM)	32 (≈ 69.2 µM)	128 (≈ 277 µM)	64 (≈ 138 µM)	64 (≈ 138 µM)	128 (≈ 277 µM)	128 (≈ 277 µM)	128 (≈ 277 µM)	
CCCCCCCCCCn1c(CNNC(=O)c2sc(C(=O)NNCc3nc4ccccc4n3CCCCCCCCCC)c(C)c2C)nc2ccccc21														MIC [31]: 2 µg/mL (≈ 2.6 µM)
CCCCCCN(Cc1nc2ccccc2[nH]1)c1ccc(C)cc1	128 (≈ 398 µM)	64 (≈ 199 µM)	128 (≈ 398 µM)	256 (≈ 796 µM)	64 (≈ 199 µM)	64 (≈ 199 µM)	128 (≈ 398 µM)	64 (≈ 199 µM)	128 (≈ 398 µM)	64 (≈ 199 µM)	64 (≈ 199 µM)	256 (≈ 796 µM)	128 (≈ 398 µM)	
Cc1ccc(N(Cc2ccc(Cl)cc2)Cc2nc3ccccc3[nH]2)cc1	32 (≈ 88.4 µM)	64 (≈ 177 µM)	64 (≈ 177 µM)	32 (≈ 88.4 µM)	128 (≈ 354 µM)	64 (≈ 177 µM)	64 (≈ 177 µM)	64 (≈ 177 µM)	32 (≈ 88.4 µM)	128 (≈ 354 µM)	128 (≈ 354 µM)	32 (≈ 88.4 µM)	64 (≈ 177 µM)	
